# Results collected from several papers.
# Lines come from different studies, so protocols differ.
# RPS6KA3: Ribosomal protein S6 kinase alpha-3 (RPS6KA3, Homo sapiens, UniProt P51812)
# RPS6KA3 C-terminal kinase domain: Ribosomal protein S6 kinase alpha-3, C-terminal kinase domain (RPS6KA3, Homo sapiens, UniProt P51812)
# RPS6KA3 N-terminal kinase domain: Ribosomal protein S6 kinase alpha-3, N-terminal kinase domain (RPS6KA3, Homo sapiens, UniProt P51812)
SMILES,target,assay,conditions,endpoint,value
COc1cc(Cl)c(C(=O)N[C@@H](CN[C@H]2CC[C@@H](N)CC2)Cc2ccc(C#N)cc2)cc1-c1ccc(CN[C@H](C)c2ccc(C)cc2)o1,RPS6KA3,"enzyme activity, inhibitor",1 µM,remaining activity,72%
C[C@@H]1CCN(c2nccc(-c3cnn4ncccc34)n2)C1,RPS6KA3 C-terminal kinase domain,"binding, competition with immobilised ligand",1 µM,remaining binding,98%
Cc1ccc(C(=O)Nc2ccc(CN3CCN(C)CC3)c(C(F)(F)F)c2)cc1C#Cc1cnc2cccnn12,RPS6KA3,"enzyme activity, inhibitor",23.5 nM,remaining activity,93%
Cc1ccc(Nc2nccc(N(C)c3ccc4c(C)n(C)nc4c3)n2)cc1S(N)(=O)=O,RPS6KA3,"enzyme activity, inhibitor",10 µM,inhibition,56%
CCOCCn1cc(C(=O)Nc2ccc(-n3nc(-c4cccnc4)cc3C(F)(F)F)cn2)ccc1=O,RPS6KA3 C-terminal kinase domain,"cell-free assay, competition with immobilised ligand",1 µM,remaining binding,87%
CCOc1cc(-c2nncn2C)ccc1Nc1ncc2cc(C)nc(NCC(C)(C)C)c2n1,RPS6KA3,"enzyme activity, inhibitor, FRET",1 µM,inhibition,18%
CNC(=O)c1cc(Oc2ccc(NC(=O)Nc3ccc(Cl)c(C(F)(F)F)c3)cc2)ccn1,RPS6KA3,"enzyme activity, inhibitor",10 µM,inhibition,46%
O=C(Nc1cnn(-c2csc(C(=O)NC3COC3)c2)c1)Nc1c(F)cccc1Cl,RPS6KA3,"enzyme activity, inhibitor",5 µM,remaining activity,79.9%
CCN(CC)CCNC(=O)c1c(C)[nH]c(/C=C2\C(=O)Nc3ccc(F)cc32)c1C,RPS6KA3,cell-free assay,0.5 µM,remaining signal,35.5%
COc1cc(Nc2cnc(C#N)c(O[C@H](C)CN(C)C)n2)ncc1-c1cnn(C)c1,RPS6KA3,"enzyme activity, inhibitor, radiometric",10 µM,remaining activity,34%
CN(c1nccc(-c2cnn3ncccc23)n1)C1CC1,RPS6KA3 N-terminal kinase domain,"binding, competition with immobilised ligand",1 µM,remaining binding,100%
CCCCNc1ncc2c(-c3ccc(F)cc3)nn(C[C@H]3CC[C@H](N)CC3)c2n1,RPS6KA3 N-terminal kinase domain,"target engagement in cells, inhibitor, chemoproteomics",20 mM,inhibition,32.6%
CCCOc1ccc([C@H]2[C@H](C(=O)O)[C@@H](c3ccc4c(c3)OCO4)CN2CC(=O)Nc2c(CC)cccc2CC)cc1,RPS6KA3 C-terminal kinase domain,"cell-free assay, competition with immobilised ligand",1 µM,remaining binding,73%
COc1cc2ncnc(Nc3ccc(F)c(Cl)c3)c2cc1OCCCN1CCOCC1,RPS6KA3,cell-free assay,0.5 µM,remaining signal,100%
COc1cc2ncnc(Nc3ccc(Oc4ccccc4)cc3C)c2cc1OC,RPS6KA3,"enzyme activity, inhibitor",1 µM,inhibition,-8%
Cc1ccc(C(=O)NCc2ccsc2)cc1C#Cc1cn(C(C)C)c2ncnc(N)c12,RPS6KA3,"enzyme activity, inhibitor",1 µM,activity vs control,92%
Cn1cncc1C1=CN(c2ncnc3[nH]cnc23)CCS1,RPS6KA3,"enzyme activity, inhibitor, radiometric",2 µM,inhibition,66%
C[C@@H]1CCN(C(=O)CC#N)C[C@@H]1N(C)c1ncnc2[nH]ccc12,RPS6KA3,"cell-free assay, inhibitor",0.5 µM,remaining signal,97%
c1cnn2ncc(-c3ccnc(N4CCC45COC5)n3)c2c1,RPS6KA3 C-terminal kinase domain,"binding, competition with immobilised ligand",1 µM,remaining binding,100%
COc1ccc2c(c1)O[C@@H](c1ccc(OC)c(OC)c1)C[C@H]2NC(=O)C1(c2ccc3c(c2)OC(F)(F)O3)CC1,RPS6KA3 C-terminal kinase domain,"cell-free assay, competition with immobilised ligand",1 µM,remaining binding,100%
Cc1ccc(NC(=O)c2ccc(C)c(C(F)(F)F)c2)cc1C#Cc1nn(C2CCC(O)CC2)c2ncnc(N)c12 (centres unmarked),RPS6KA3,cell-free assay,10 µM,remaining signal,44%
Nc1nc(Nc2ccccc2)sc1C(=O)c1c(F)cccc1F,RPS6KA3,"enzyme activity, inhibitor",10 µM,remaining activity,38%
CC(C)(C)c1nc2c(s1)c1nc(N)ncc1c1ccc(NS(=O)(=O)c3c(F)cccc3F)c(F)c12,RPS6KA3,"enzyme activity, inhibitor, radiometric",1 µM,remaining activity,90%
C[C@H](c1ccc(F)cc1)N(Cc1cccc(C(=O)O)c1)C(=O)c1cnc2ccccc2c1,RPS6KA3 C-terminal kinase domain,"cell-free assay, competition with immobilised ligand",1 µM,remaining binding,89%
COc1ccnn2ncc(-c3ccnc(N(C)C)n3)c12,RPS6KA3 C-terminal kinase domain,"binding, competition with immobilised ligand",1 µM,remaining binding,100%
CNCc1ccccc1-c1csc([C@H](C)Nc2nc(C)nc3cc(OC)c(OC)cc23)c1,RPS6KA3 C-terminal kinase domain,"cell-free assay, competition with immobilised ligand",1 µM,remaining binding,78%
Cc1sc(C(=O)NC2COC2)cc1-n1cc(NC(=O)Nc2c(F)cccc2Cl)cn1,RPS6KA3,"enzyme activity, inhibitor",10 µM,remaining activity,73%
O=C(O)c1cc(-c2ccc(C3CCNCC3)cc2)c2ccc(-c3ccc(C(F)(F)F)cc3)cc2c1,RPS6KA3 C-terminal kinase domain,"cell-free assay, competition with immobilised ligand",1 µM,remaining binding,80%
FC(F)c1nc2ccccc2n1-c1nc(N2CCOCC2)nc(N2CCOCC2)n1,RPS6KA3,"enzyme activity, inhibitor",10 µM,remaining activity,83%
N[C@@H]1CCN(c2nccc(-c3cnn4ncccc34)n2)C1,RPS6KA3 N-terminal kinase domain,"binding, competition with immobilised ligand",1 µM,remaining binding,100%
CC(C)(O)[C@H]1CC[C@H](Nc2ccc3ncc(-c4cccc(C(F)(F)F)c4)n3n2)CC1,RPS6KA3,"enzyme activity, inhibitor",1 µM,remaining activity,90.6%
O=C(NC[C@@H]1[C@H]2CN(C(=O)OCc3cc(C(F)(F)F)cc(C(F)(F)F)c3)C[C@@H]12)c1ccc2[nH]nnc2c1,RPS6KA3 N-terminal kinase domain,"cell-free assay, competition with immobilised ligand",1 µM,remaining binding,94%
Cc1cc(NC(=O)c2cccc3cc(-c4cccc5[nH]nc(N)c45)ccc23)ccc1F,RPS6KA3,"enzyme activity, inhibitor",0.1 µM,activity vs control,131%
Nc1ncnc2occ(-c3ccc(NC(=O)Nc4cc(C(F)(F)F)ccc4F)cc3)c12,RPS6KA3 N-terminal kinase domain,"cell-free assay, inhibitor",20 µM,remaining signal,0.4%
FC(F)(F)Oc1cccc(-c2cnc3ccc(-c4ccncc4)nn23)c1,RPS6KA3,"enzyme activity, inhibitor, radiometric",5 µM,activity vs control,98%
CN(C)C1CCN(CC#Cc2nn(C3CCCC3)c3nc(NCc4ccccc4)ncc23)C1 (centres unmarked),RPS6KA3,"enzyme activity, inhibitor, FRET",10 µM,inhibition,15%
CC1CCCN1c1nccc(-c2cnn3ncccc23)n1 (centres unmarked),RPS6KA3 N-terminal kinase domain,"binding, competition with immobilised ligand",1 µM,remaining binding,100%
COCCOc1nc(-c2ccc(Cl)nc2)nc2c1CN(C(=O)c1ncn3ccccc13)CC2,RPS6KA3 N-terminal kinase domain,"cell-free assay, competition with immobilised ligand",0.1 µM,remaining binding,100%
CC/C(=N\NC(=O)NCc1cccc(O)c1)c1ccc(O)c(C)c1O,RPS6KA3,"enzyme activity, inhibitor",0.1 µM,inhibition,79.5%
CN(CCCC(F)(F)F)c1nccc(-c2cnn3ncccc23)n1,RPS6KA3 N-terminal kinase domain,"binding, competition with immobilised ligand",1 µM,remaining binding,100%
O=C1NC(=O)c2cc(Nc3ccc(F)cc3)c(Nc3ccc(F)cc3)cc21,RPS6KA3,cell-free assay,0.5 µM,remaining signal,118%
